ChEMBL document CHEMBL1152686, “Development and characterization of lysine based tripeptide analogues as inhibitors of Sir2 activity” (Bioorg Med Chem, 2009)
Active and inactive are the calls of the source. The rule behind the calls is not given here.

Tests used:
[1] = Noncompetitive inhibition of His-tagged Plasmodium falciparum Sir2 expressed in Escherichia coli measured by secondary plot of intercept versus inhibitor concentration in presence of saturating NAD+ levels by FRET assay
Summary of the method: (§1)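 His-tagged PfSir2 from E. coli, coupled FRET assay (acetyl-lysine EDANS–DABCYL peptide, trypsin cleavage after deacetylation), 37 °C. Initial velocities measured with one substrate varied, the other fixed at saturating level, at several fixed inhibitor levels. Parameters from non-linear regression. Lineweaver–Burk plots, plus secondary slope and intercept plots versus [I], fit linearly or by second-order polynomial. Two independently purified enzyme batches.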

[2] = molecular target: T1, NAD-dependent protein deacetylase sirtuin-1 (Homo sapiens) (UniProt Q96EB6); test: Inhibition of human Sirt1
T1 sequence (whole entry): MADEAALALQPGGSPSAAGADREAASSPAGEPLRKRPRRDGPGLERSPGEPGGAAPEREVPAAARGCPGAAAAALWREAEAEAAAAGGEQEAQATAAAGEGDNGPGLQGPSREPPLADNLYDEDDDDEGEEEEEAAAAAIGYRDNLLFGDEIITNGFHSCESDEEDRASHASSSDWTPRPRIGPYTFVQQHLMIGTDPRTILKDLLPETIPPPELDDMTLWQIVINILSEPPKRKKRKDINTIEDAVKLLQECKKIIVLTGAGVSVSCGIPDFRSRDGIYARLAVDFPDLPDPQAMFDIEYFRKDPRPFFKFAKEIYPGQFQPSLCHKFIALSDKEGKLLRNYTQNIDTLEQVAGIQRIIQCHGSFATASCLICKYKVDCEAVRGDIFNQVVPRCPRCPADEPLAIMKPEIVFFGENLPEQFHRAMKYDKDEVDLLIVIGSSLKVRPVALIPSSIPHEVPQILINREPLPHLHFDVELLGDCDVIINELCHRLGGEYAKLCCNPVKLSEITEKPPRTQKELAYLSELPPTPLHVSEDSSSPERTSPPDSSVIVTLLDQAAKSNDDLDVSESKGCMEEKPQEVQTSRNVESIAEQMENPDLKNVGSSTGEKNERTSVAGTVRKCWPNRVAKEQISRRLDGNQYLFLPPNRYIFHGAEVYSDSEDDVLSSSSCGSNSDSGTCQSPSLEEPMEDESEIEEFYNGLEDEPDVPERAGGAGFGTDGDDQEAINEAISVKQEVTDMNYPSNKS

[3] = Inhibition of His-tagged Plasmodium falciparum Sir2 expressed in Escherichia coli preincubated 5 min before substrate assay mixture addition by FRET assay
Summary of the method: (§2)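 Recombinant C-terminal His-tagged PfSir2 from E. coli BL21(DE3), Ni-NTA purified. Enzyme preincubated with inhibitor 5 min, then added to mix of 5 mM Tris-HCl pH 8.0, trichostatin A and trypsin with acetyl-lysine EDANS–DABCYL peptide. Deacetylation allows trypsin cleavage and a rise in fluorescence. Read at 37 °C on a spectrofluorimeter.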

[4] = Competitive inhibition of His-tagged Plasmodium falciparum Sir2 expressed in Escherichia coli measured by primary plot of enzyme kinetics in presence of saturating acetylated peptide levels by FRET assay; summary of the method: as §1
[5] = Competitive inhibition of His-tagged Plasmodium falciparum Sir2 expressed in Escherichia coli measured by secondary plot of slope versus inhibitor concentration in presence of saturating acetylated peptide levels by FRET assay; summary of the method: as §1
[6] = Noncompetitive inhibition of His-tagged Plasmodium falciparum Sir2 expressed in Escherichia coli measured by secondary plot of slope versus inhibitor concentration in presence of saturating NAD+ levels by FRET assay; summary of the method: as §1
[7] = Noncompetitive inhibition of His-tagged Plasmodium falciparum Sir2 expressed in Escherichia coli measured by primary plot of enzyme kinetics in presence of saturating NAD+ levels by FRET assay; summary of the method: as §1
Plasmodium falciparum [8] = test: Inhibition of His-tagged Plasmodium falciparum Sir2 expressed in Escherichia coli at t500 uM preincubated 5 min before substrate assay mixture addition by FRET assay; summary of the method: as §2
Plasmodium falciparum [9] = test: Antiplasmodial activity against Plasmodium falciparum 3D7 infected in human O+ erythrocytes assessed as inhibition of parasite growth in intraerythrocytic stage after 24 hrs by [3H]hypoxanthine incorporation assay; format: functional, organism-based
Summary of the method: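 P. falciparum 3D7 grown in human O+ erythrocytes at 5% hematocrit, RPMI 1640 with 10% human serum. Compound in DMSO, twofold serial dilutions from 400 to 0.2 µM. Wells at 2% parasitemia and 2% hematocrit, 37 °C in candle jar. After 24 h, 1.0 µCi [3H]hypoxanthine added per well for another 12 h. Filter-harvested counts; IC50 by interpolation from log plot. Done twice in duplicate.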

Row | SMILES | inhibition (qualitative call) [2] | IC50 [3] [µM] | inhibition (Plasmodium falciparum [8]) | Ki [1] [µM] | Ki [4] [µM] | Ki [5] [µM] | Ki [6] [µM] | Ki [7] [µM] | IC50 (Plasmodium falciparum [9]) [µM]
1 | COC(=O)[C@@H](NC(=O)[C@H](CCCCNC(=O)OCc1cn([C@@H]2O[C@H]([C@@H]3COC(C)(C)O3)[C@@H]3OC(C)(C)O[C@@H]32)nn1)NC(=O)[C@H](Cc1ccccc1)NC(=O)OC(C)(C)C)C(C)C | Active | 34 |  | 125 | 58 | 62 | 90 | 122 | 
2 | C#CCOC(=O)NCCCC[C@H](NC(=O)OC(C)(C)C)C(=O)N[C@H](C(=O)OC)C(C)C |  |  | inactive |  |  |  |  |  | 
3 | C#CCOC(=O)NCCCC[C@H](NC(=O)OC(C)(C)C)C(=O)O |  |  | inactive |  |  |  |  |  | 
4 | COC(=O)[C@@H](NC(=O)[C@H](CCCCNC(=O)OCc1cn([C@@H]2O[C@H](COC(C)=O)[C@H](OC(C)=O)[C@H](OC(C)=O)[C@H]2OC(C)=O)nn1)NC(=O)[C@H](Cc1ccccc1)NC(=O)OC(C)(C)C)C(C)C | Active | 151 |  | 193 | 85 | 80 | 172 | 154 | 

Continued, in another order:

Row | inhibition (qualitative call) [2] | IC50 [3] [µM] | inhibition (Plasmodium falciparum [8]) | SMILES | Ki [1] [µM] | Ki [4] [µM] | Ki [5] [µM] | Ki [6] [µM] | Ki [7] [µM] | IC50 (Plasmodium falciparum [9]) [µM]
5 |  |  | inactive | CC(=O)O[C@H]1C[C@H](n2cc(C)c(=O)[nH]c2=O)O[C@@H]1Cn1cc(COC(=O)NCCCC[C@H](NC(=O)OC(C)(C)C)C(=O)OCc2ccccc2)nn1 |  |  |  |  |  | 
6 | Active | 23 |  | COC(=O)[C@@H](NC(=O)[C@H](CCCCNC(=O)OCc1cn(C[C@H]2O[C@H](OC)[C@H](OC(C)=O)[C@@H](OC(C)=O)[C@@H]2OC(C)=O)nn1)NC(=O)[C@H](Cc1ccccc1)NC(=O)OC(C)(C)C)C(C)C | 119 | 60 | 60 | 90 | 134 | 9.8
7 | Active | 33 |  | COC(=O)[C@@H](NC(=O)[C@H](CCCCNC(=O)OCc1cn(C[C@H]2O[C@@H](n3cc(C)c(=O)[nH]c3=O)C[C@@H]2OC(C)=O)nn1)NC(=O)[C@H](Cc1ccccc1)NC(=O)OC(C)(C)C)C(C)C | 113 | 60 | 64 | 115 | 124 | 
